Assay results from ChEMBL document CHEMBL1144880, “Identification of phenylisoxazolines as novel and viable antibacterial agents active against Gram-positive pathogens” (J Med Chem, 2003).
Converted amounts (≈) assume the structure as drawn.

Experiments:
Enterococcus faecalis = experiment: In vitro minimum inhibitory concentration (MIC) against Enterococcus faecalis UC9217; type: functional
In short: (§1)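 MIC determined by standard broth microdilution, defined as the lowest drug concentration (µg/mL) inhibiting visible growth.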

Escherichia coli = experiment: In vitro minimum inhibitory concentration (MIC) against Escherichia coli UC6674; type: functional; in short: as §1
Haemophilus influenzae = experiment: In vitro minimum inhibitory concentration (MIC) against Haemophilus influenzae UC30063; type: functional; in short: as §1
Moraxella catarrhalis = experiment: In vitro minimum inhibitory concentration (MIC) against Moraxella catarrhalis UC30610; type: functional; in short: as §1
Mus musculus = experiment: In Vivo effective dose required for antibacterial activity in a systemic mouse infection model (SMIM) upon peroral administration against Staphylococcus aureus UC9213; type: functional; conditions: po
In short: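 Compound was given orally at 1 and 5 h after infection. Deaths were monitored for at least 6 days, and ED50 (dose curing 50% of mice) was calculated by probit analysis.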

Streptococcus pneumoniae = experiment: In vitro minimum inhibitory concentration (MIC) against Streptococcus pneumoniae UC9912; type: functional; in short: as §1
Staphylococcus aureus [1] = experiment: In vitro minimum inhibitory concentration (MIC) against Staphylococcus aureus UC12673; type: functional; in short: as §1
Staphylococcus aureus [2] = experiment: In vitro minimum inhibitory concentration (MIC) against Staphylococcus aureus UC9213; type: functional; in short: as §1
[3] = tested on: Staphylococcus epidermidis; experiment: In vitro minimum inhibitory concentration (MIC) against Staphylococcus epidermidis UC12084; type: functional; in short: as §1
[4] = Tmax value in Male Sprague-Dawley Rat at dose 25 (mg/kg po) [tmax (h)]; type: ADME, organism-based; conditions: in vivo
In short: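 Male Sprague-Dawley rats dosed intravenously or orally. Intact compound measured in plasma by HPLC-UV after protein-precipitation sample preparation. Half-life reported as harmonic mean apparent terminal disposition half-life. Bioavailability is absolute oral bioavailability. Some comparator values are archival data.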

Rattus norvegicus = species: Rattus norvegicus; experiment: Compound was evaluated for metabolic stability via In vitro Rat 5E6 cell at 50 uM concentration; type: functional

Row | Compound | MIC (Enterococcus faecalis) | MIC (Escherichia coli) | MIC (Haemophilus influenzae) | MIC (Moraxella catarrhalis) | MIC (Streptococcus pneumoniae) | MIC (Staphylococcus aureus [1]) | MIC (Staphylococcus aureus [2]) | MIC [3] | ED50 (Mus musculus) | Tmax [4] | Remaining at 40 min (Rattus norvegicus)
1 | CC(=O)NC[C@H]1CN(c2ccc(N3CCOCC3)c(F)c2)C(=O)O1 [LINEZOLID] | – | > 32 µg/mL | 16 µg/mL (≈ 47.4 µM) | 8 µg/mL (≈ 23.7 µM) | – | – | – | 1 µg/mL (≈ 2.96 µM) | – | 18.6 min | 97%
2 | CC(=O)NCC1CC(c2ccc(Br)cc2)=NO1 (stereo not drawn) | > 16 µg/mL | > 16 µg/mL | > 16 µg/mL | > 16 µg/mL | > 16 µg/mL | > 16 µg/mL | > 16 µg/mL | > 16 µg/mL | – | – | –
3 | CC(=O)NC[C@@H]1CC(c2cc(F)c(N3CCOCC3)c(F)c2)=NO1 | > 16 µg/mL | > 16 µg/mL | > 16 µg/mL | > 16 µg/mL | > 16 µg/mL | > 16 µg/mL | > 16 µg/mL | > 16 µg/mL | – | – | –
4 | CC(=O)NCC1CC(c2ccc(N3CCN(C(=O)CO)CC3)cc2)=NO1 (stereo not drawn) | 16 µg/mL (≈ 44.4 µM) | > 16 µg/mL | > 16 µg/mL | > 16 µg/mL | 4 µg/mL (≈ 11.1 µM) | 8 µg/mL (≈ 22.2 µM) | 16 µg/mL (≈ 44.4 µM) | 4 µg/mL (≈ 11.1 µM) | – | – | –
5 | CC(=O)NC[C@@H]1CC(c2ccc(C3=CCN(C(=O)CO)CC3)cc2)=NO1 | > 16 µg/mL | > 16 µg/mL | > 16 µg/mL | > 16 µg/mL | > 16 µg/mL | > 16 µg/mL | > 16 µg/mL | > 16 µg/mL | – | – | –
6 | CC(=O)NC[C@H]1CC(c2cc(F)c(-n3ccnc3)c(F)c2)=NO1 | 8 µg/mL (≈ 25 µM) | > 16 µg/mL | > 16 µg/mL | > 16 µg/mL | 2 µg/mL (≈ 6.24 µM) | 4 µg/mL (≈ 12.5 µM) | 8 µg/mL (≈ 25 µM) | 2 µg/mL (≈ 6.24 µM) | – | – | –
7 | C/C(S)=N/C[C@H]1CC(c2cc(F)c(-n3ccnc3)c(F)c2)=NO1 | 8 µg/mL (≈ 23.8 µM) | > 16 µg/mL | > 16 µg/mL | > 16 µg/mL | 2 µg/mL (≈ 5.95 µM) | 4 µg/mL (≈ 11.9 µM) | 4 µg/mL (≈ 11.9 µM) | 2 µg/mL (≈ 5.95 µM) | – | – | –
8 | CC(=O)NCC1CC(c2ccc(N3CCN(C(=O)CO)CC3)c(F)c2)=NO1 (racemic) | 8 µg/mL (≈ 21.1 µM) | > 16 µg/mL | > 16 µg/mL | 16 µg/mL (≈ 42.3 µM) | 2 µg/mL (≈ 5.29 µM) | 8 µg/mL (≈ 21.1 µM) | 8 µg/mL (≈ 21.1 µM) | 4 µg/mL (≈ 10.6 µM) | – | – | –
9 | CC(=O)NC[C@H]1CC(c2ccc(-n3cncn3)c(F)c2)=NO1 | > 16 µg/mL | > 16 µg/mL | > 16 µg/mL | > 16 µg/mL | 4 µg/mL (≈ 13.2 µM) | 16 µg/mL (≈ 52.8 µM) | > 16 µg/mL | 8 µg/mL (≈ 26.4 µM) | – | – | –

The remaining compounds from weak to strong by MIC (Enterococcus faecalis), led by results:

Row | MIC (Enterococcus faecalis) | MIC (Escherichia coli) | MIC (Haemophilus influenzae) | MIC (Moraxella catarrhalis) | MIC (Streptococcus pneumoniae) | MIC (Staphylococcus aureus [1]) | MIC (Staphylococcus aureus [2]) | MIC [3] | Compound | ED50 (Mus musculus) | Tmax [4] | Remaining at 40 min (Rattus norvegicus)
10 | 8 µg/mL (≈ 23.6 µM) | > 16 µg/mL | > 16 µg/mL | 16 µg/mL (≈ 47.2 µM) | 2 µg/mL (≈ 5.89 µM) | 8 µg/mL (≈ 23.6 µM) | 8 µg/mL (≈ 23.6 µM) | 4 µg/mL (≈ 11.8 µM) | CC(=O)NCC1CC(c2cc(F)c(N3CCOCC3)c(F)c2)=NO1 (racemic) | – | – | –
11 | 8 µg/mL (≈ 26.2 µM) | > 16 µg/mL | > 16 µg/mL | > 16 µg/mL | 2 µg/mL (≈ 6.55 µM) | 4 µg/mL (≈ 13.1 µM) | 4 µg/mL (≈ 13.1 µM) | 4 µg/mL (≈ 13.1 µM) | CC(=O)NC[C@H]1CC(c2ccc(N3CCCC3)c(F)c2)=NO1 | – | – | –
12 | 4 µg/mL (≈ 11.8 µM) | > 16 µg/mL | > 16 µg/mL | 8 µg/mL (≈ 23.6 µM) | 1 µg/mL (≈ 2.95 µM) | 4 µg/mL (≈ 11.8 µM) | 4 µg/mL (≈ 11.8 µM) | 2 µg/mL (≈ 5.89 µM) | CC(=O)NC[C@H]1CC(c2cc(F)c(N3CCOCC3)c(F)c2)=NO1 | > 20 mg/kg | – | –
13 | 4 µg/mL (≈ 11.4 µM) | > 16 µg/mL | > 16 µg/mL | > 16 µg/mL | 0.5 µg/mL (≈ 1.42 µM) | 4 µg/mL (≈ 11.4 µM) | 4 µg/mL (≈ 11.4 µM) | 2 µg/mL (≈ 5.68 µM) | COc1ccc(-c2ccc(C3=NOC(CNC(C)=O)C3)cc2)ccc1=O (stereo not drawn) | 15.4 mg/kg | – | –
14 | 4 µg/mL (≈ 13.2 µM) | > 16 µg/mL | > 16 µg/mL | 16 µg/mL (≈ 52.9 µM) | 1 µg/mL (≈ 3.31 µM) | 2 µg/mL (≈ 6.62 µM) | 2 µg/mL (≈ 6.62 µM) | 1 µg/mL (≈ 3.31 µM) | CC(=O)NC[C@H]1CC(c2ccc(-n3ccnc3)c(F)c2)=NO1 | – | – | –
15 | 4 µg/mL (≈ 11.2 µM) | > 16 µg/mL | > 16 µg/mL | 8 µg/mL (≈ 22.4 µM) | 0.5 µg/mL (≈ 1.4 µM) | 2 µg/mL (≈ 5.6 µM) | 2 µg/mL (≈ 5.6 µM) | 1 µg/mL (≈ 2.8 µM) | CC(=O)NC[C@H]1CC(c2ccc(C3=CCN(C(=O)CO)CC3)cc2)=NO1 | 6 mg/kg | – | –
16 | 4 µg/mL (≈ 12.2 µM) | > 16 µg/mL | 16 µg/mL (≈ 48.9 µM) | 8 µg/mL (≈ 24.4 µM) | 0.5 µg/mL (≈ 1.53 µM) | 2 µg/mL (≈ 6.11 µM) | 2 µg/mL (≈ 6.11 µM) | 1 µg/mL (≈ 3.06 µM) | CC(=O)NC[C@H]1CC(c2ccc(-n3cc(C#N)cn3)c(F)c2)=NO1 | – | – | –
17 | 2 µg/mL (≈ 5.05 µM) | > 16 µg/mL | 16 µg/mL (≈ 40.4 µM) | 8 µg/mL (≈ 20.2 µM) | 0.5 µg/mL (≈ 1.26 µM) | 1 µg/mL (≈ 2.52 µM) | 2 µg/mL (≈ 5.05 µM) | 0.5 µg/mL (≈ 1.26 µM) | CC(=O)NC[C@H]1CC(c2cc(F)c(N3CCN(C(=O)CO)CC3)c(F)c2)=NO1 | 5 mg/kg | – | –
18 | 2 µg/mL (≈ 6.77 µM) | > 16 µg/mL | 16 µg/mL (≈ 54.2 µM) | 8 µg/mL (≈ 27.1 µM) | 0.25 µg/mL (≈ 0.846 µM) | 2 µg/mL (≈ 6.77 µM) | 1 µg/mL (≈ 3.39 µM) | 0.5 µg/mL (≈ 1.69 µM) | CC(=O)NC[C@H]1CC(c2ccc(-c3ccncc3)cc2)=NO1 | – | – | –
19 | 1 µg/mL (≈ 3.15 µM) | > 16 µg/mL | > 16 µg/mL | 4 µg/mL (≈ 12.6 µM) | 0.5 µg/mL (≈ 1.58 µM) | 1 µg/mL (≈ 3.15 µM) | 1 µg/mL (≈ 3.15 µM) | 0.5 µg/mL (≈ 1.58 µM) | C/C(S)=N/C[C@H]1CC(c2ccc(-n3cccc3)c(F)c2)=NO1 | – | – | –
20 | 1 µg/mL (≈ 2.81 µM) | > 16 µg/mL | 16 µg/mL (≈ 45 µM) | 2 µg/mL (≈ 5.63 µM) | 0.25 µg/mL (≈ 0.703 µM) | 1 µg/mL (≈ 2.81 µM) | 1 µg/mL (≈ 2.81 µM) | 0.25 µg/mL (≈ 0.703 µM) | C/C(S)=N/C[C@H]1CC(c2cc(F)c(N3CCOCC3)c(F)c2)=NO1 | > 20 mg/kg | – | –
